Assay [1] concerns the target T1, Tyrosine-protein phosphatase non-receptor type 1 (Homo sapiens, UniProt P18031).
T1 sequence (P18031 whole entry): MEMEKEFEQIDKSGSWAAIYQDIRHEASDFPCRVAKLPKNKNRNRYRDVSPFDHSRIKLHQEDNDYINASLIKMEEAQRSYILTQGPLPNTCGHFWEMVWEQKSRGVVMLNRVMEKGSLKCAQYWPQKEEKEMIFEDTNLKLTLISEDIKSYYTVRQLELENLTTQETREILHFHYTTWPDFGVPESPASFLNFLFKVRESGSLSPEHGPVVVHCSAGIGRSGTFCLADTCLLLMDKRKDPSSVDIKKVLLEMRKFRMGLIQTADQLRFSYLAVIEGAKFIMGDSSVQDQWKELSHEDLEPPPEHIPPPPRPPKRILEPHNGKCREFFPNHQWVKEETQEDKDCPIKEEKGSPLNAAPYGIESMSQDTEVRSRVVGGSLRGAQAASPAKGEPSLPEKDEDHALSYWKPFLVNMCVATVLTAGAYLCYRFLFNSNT
In words: Inhibition of recombinant human Ptp1B using p-nitrophenyl phosphate as substrate preincubated for 10 mins followed by substrate addition and measured every minute for 10 mins by UV-VIS spectrophotometric analysis. The gist of the method:
(§1)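 Recombinant PTP at PtpB 50 nM, LYP 169 nM, PTP-PEST 205 nM or PTP1B 38 nM, in 20 mM imidazole pH 7.0. Inhibitor (0.5–50 µM, DMSO ≤4% v/v) premixed with enzyme 10 min at 37 °C. Started with 10 mM pNPP. A410 each min for 10 min. Activity from 7 min minus 2 min. IC50 by linear regression. Triplicate.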

Assay [2] concerns the target T2, Tyrosine-protein phosphatase non-receptor type 12 (Homo sapiens, UniProt Q05209).
T2 sequence (Q05209 whole entry): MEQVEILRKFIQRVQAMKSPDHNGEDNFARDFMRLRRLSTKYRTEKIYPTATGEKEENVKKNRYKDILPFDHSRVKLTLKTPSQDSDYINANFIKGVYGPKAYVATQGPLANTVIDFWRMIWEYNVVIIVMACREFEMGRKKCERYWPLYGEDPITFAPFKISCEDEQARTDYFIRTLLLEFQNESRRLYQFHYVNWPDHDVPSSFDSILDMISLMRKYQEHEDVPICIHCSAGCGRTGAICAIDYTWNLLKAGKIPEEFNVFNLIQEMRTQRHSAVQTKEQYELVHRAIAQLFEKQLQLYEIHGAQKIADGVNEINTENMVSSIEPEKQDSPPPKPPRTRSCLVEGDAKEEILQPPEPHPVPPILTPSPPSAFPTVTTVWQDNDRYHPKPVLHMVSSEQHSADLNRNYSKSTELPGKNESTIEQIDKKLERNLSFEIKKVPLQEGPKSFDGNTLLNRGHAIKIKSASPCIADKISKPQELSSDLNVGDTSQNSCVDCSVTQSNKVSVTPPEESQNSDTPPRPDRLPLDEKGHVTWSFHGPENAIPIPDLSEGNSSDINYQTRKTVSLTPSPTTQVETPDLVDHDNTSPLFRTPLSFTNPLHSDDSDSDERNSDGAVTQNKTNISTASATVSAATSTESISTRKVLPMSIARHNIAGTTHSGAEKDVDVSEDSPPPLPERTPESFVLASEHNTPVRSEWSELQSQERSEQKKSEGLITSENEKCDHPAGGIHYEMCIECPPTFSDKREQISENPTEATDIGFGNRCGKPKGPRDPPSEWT
In words: Inhibition of recombinant human PTP-PEST using p-nitrophenyl phosphate as substrate preincubated for 10 mins followed by substrate addition and measured every minute for 10 mins by UV-VIS spectrophotometric analysis. The gist of the method: as §1

The target of assay [3] is T3, Low molecular weight protein-tyrosine phosphatase A (Mycobacterium tuberculosis, UniProt P9WIA1).
T3 sequence (P9WIA1 whole entry): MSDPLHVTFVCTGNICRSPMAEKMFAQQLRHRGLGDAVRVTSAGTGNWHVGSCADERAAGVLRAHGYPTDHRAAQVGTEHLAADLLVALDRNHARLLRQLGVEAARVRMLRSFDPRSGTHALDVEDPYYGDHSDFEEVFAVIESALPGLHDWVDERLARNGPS
In words: Competitive inhibition of Mycobacterium tuberculosis PtpA using p-nitrophenyl phosphate as substrate by Michaelis-Menten plot analysis. The gist of the method: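 Mtb PtpA-catalysed pNPP hydrolysis with pNPP varied 0.2–20 mM at each of three inhibitor concentrations. Rates expressed as specific activity (µmol pNPP min-1 mg-1). Vmax and Km fitted to Michaelis–Menten equation. Ki from non-linear fits to competitive or non-competitive inhibition equation, at least three independent experiments.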

From ChEMBL document CHEMBL4261631, “Synthetic thiosemicarbazones as a new class of Mycobacterium tuberculosis protein tyrosine phosphatase A inhibitors” (Bioorg Med Chem, 2018) come the findings set out here.

By IC50 is commonly meant the midpoint of a concentration-inhibition curve. `FC(F)(F)c1ccc(Cl)c(-c2ccc(/C=N/NC(=S)Nc3cccc4ccccc34)o2)c1`: the figures for the IC50 in assay [1] and in assay [2] were 9.4 µM and 15.7 µM, respectively.
By Ki is commonly meant the equilibrium dissociation constant of an inhibitor or competing ligand from its target. Regarding `Cc1ccc(NC(=S)N/N=C/c2ccc(-c3cc(C(F)(F)F)ccc3Cl)o2)cc1`, the figures for the IC50 in assay [1] and in assay [2] were 38.2 µM and over 50 µM, respectively. This molecule yielded a Ki in assay [3] of 12 µM.
Regarding `S=C(N/N=C/c1ccc(-c2ccccc2)cc1)Nc1cccc2ccccc12`, the IC50 in assay [1] and in assay [2] was over 50 µM each time.
For `O=[N+]([O-])c1ccc(/C=N/NC(=S)Nc2cccc3ccccc23)cc1`, the results for the IC50 in assay [1] and in assay [2] were 17 µM and over 50 µM, respectively.
